Compound activity (PubChem)
CaV13 ICDI inh: Disruptors of the CACNA1D IQ motif to Ca2+-dependent inactivation inhibitor domain association, primary screening, Förster resonance energy transfer in intact living … | inhibition, % at 12.3 µM | AID 743397 | HEK cells, CFP/YFP FRET ICDI-IQ, plate reader, 10 min; percent FRET-ratio fall versus neutral wells | 340,000 tested, 0.098% active;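 active means mean replicate inhibition of at least 30% and at least 1% of replicates passing that level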
NPR2 activator: human GC-B receptor activators, primary screen, HEK293 GC-B cells, cGMP TR-FRET, EC30 CNP | 0% at EC30 CNP, 100% saturating CNP | activation, % at 10 µM | 370,000 tested, 0.11% active | AID 1920062, 2024;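 active means activation at 10 µM reaching about 35% in either raw or pattern-adjusted values, limit read from the data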
GC-A act: GC-A stimulated cGMP production enhancers – HEK293 GC-A cells, cGMP TR-FRET, EC30 ANP, primary screen. 370,000 tested, 0.14% active. 0% at EC30 ANP, 100% saturating ANP. activation, % at 10 µM; in the data active means activation above about 40%
FN deposition inh: inhibitors of fibronectin matrix deposition, primary screen, AH1F cells, Alexa488-fibronectin fluorescence, plate reader. AH1F fibroblasts, overnight. inhibition, % at 12.6 µM. 350,000 tested, 0.086% active. AID 743247, 2014;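 active means mean inhibition across replicates of 30% or more, regardless of how many single replicates reach that level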
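Assay system: AH1F fibroblasts assembling fluorescent fibronectin matrix; Amount: 10000 AH1F cells per well; Buffer or medium: DMEM, 2% serum; Probe or stimulus: Alexa488-fibronectin, 24 nM final in well; Doses: single compound dose, delivered by pin transfer; Incubation: 1 h adhesion, overnight exposure; Measured by: fluorescence 485/525 nm; Read-out: fibronectin deposition inhibition.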
NSD2 inh: NSD2 histone methyltransferase inhibitors, primary screen, biochemical, AlphaScreen, single concentration, set 2 | Histone-lysine N-methyltransferase NSD2 (Homo sapiens), O96028 | NSD2 peptide methylation, 120 min | inhibition, % at 12.5 µM | 310,000 tested, 0.54% active | AID 743445, 2014; in the data active means inhibition above about 50%
CASP6 VEID inh: human caspase-6 inhibitors, primary screen, biochemical, VEID-R110 fluorescence, single point, set 2 | P55212 | inhibition, % at 12.5 µM | 350,000 tested, 0.53% active | AID 686996, 2013 | purified caspase-6, Z-VEID-R110 cleavage fluorescence;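 active means mean inhibition across replicates at least about 35%, with every replicate also reaching that limit, limit read from the data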
Target sequence (P55212 24-179 limits assumed): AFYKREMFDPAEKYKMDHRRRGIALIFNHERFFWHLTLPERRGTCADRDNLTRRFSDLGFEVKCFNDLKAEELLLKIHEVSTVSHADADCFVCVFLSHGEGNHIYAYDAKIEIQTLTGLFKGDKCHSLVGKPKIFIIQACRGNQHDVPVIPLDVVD
Target sequence (P55212 194-293 limits assumed): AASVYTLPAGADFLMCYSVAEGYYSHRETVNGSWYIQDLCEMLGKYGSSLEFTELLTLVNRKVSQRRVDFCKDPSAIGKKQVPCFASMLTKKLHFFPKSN
Numbers stand for hits; – = inactive; · = no result shown; + = active, no number. Only some compounds are listed: those with a hit (about 0.99% of all), similar ones and a draw of the others.

SMILES | CaV13 ICDI inh | NPR2 activator | GC-A act | FN deposition inh | NSD2 inh | CASP6 VEID inh
CC[C@@H]1C/C=C\C[C@H](c2ccc(F)cc2)NC(=O)CCC(=O)N1 | · | · | · | – | · | ·
Cc1ccc(S(=O)(=O)N(C)C[C@@H]2Oc3ccc(NS(C)(=O)=O)cc3CC(=O)N([C@@H](C)CO)C[C@H]2C)cc1 | · | · | · | – | · | –
COc1ccc(S(=O)(=O)N2CCCC2CNC(=O)C(=O)NC2CCCC2)cc1 (stereo unspecified) | 31.2 | – | – | – | – | –
O=C1NN(c2ccc(Cl)c(Cl)c2)C(=O)/C1=C/c1ccc(-c2ccccc2C(=O)O)o1 | – | – | – | – | – | 37
COc1ccc(OC)c(NC(=O)c2nc(S(=O)(=O)Cc3ccccc3)ncc2Cl)c1 | – | – | – | 56 | – | –
Cc1ccc(NC(=O)CN2C(=O)S/C(=C\c3ccc(C(=O)O)cc3)C2=O)cc1 | – | – | – | – | – | 43
N#CC1=C(N)Oc2cc(N)ccc2C1c1ccc(F)cc1F (stereo unspecified) | + | – | – | – | – | –
OCCN(CCO)c1ncnc2c1sc1nc(N3CCOCC3)c3c(c12)CCCC3 | – | – | – | 18.4 | – | ·
C[C@@H]1CN([C@H](C)CO)C(=O)Cc2cc(NC(=O)CCCCCC(=O)Nc3ccccc3N)ccc2O[C@H]1CN(C)CC1CCCCC1 | · | · | · | – | · | –
O=C(O)c1cc(-c2ccc(/C=C3/SC(=S)N(Cc4ccccc4)C3=O)o2)ccc1Cl | – | – | – | – | – | 51
C[C@@H]1CN([C@@H](C)CO)C(=O)Cc2cc(NC(=O)CCC(F)(F)F)ccc2O[C@@H]1CN(C)Cc1ccc(C(F)(F)F)cc1 | · | · | · | – | · | –
Nc1c(/C=C2/C=CC(=O)C(O)=C2)c(=O)nc2sc(CC(=O)N3CCCCC3)nn12 | – | – | – | – | 142 | 83
COc1ccc(NC(=O)N(C)C[C@H]2OCCCC[C@@H](C)Oc3ccc(NS(=O)(=O)c4cn(C)cn4)cc3C(=O)N([C@H](C)CO)C[C@@H]2C)cc1 | · | · | · | · | · | 60
CCC(=O)N[C@H]1CC[C@H](CCNS(=O)(=O)c2ccc(Cl)cc2)O[C@@H]1CO | · | · | · | · | · | –
Oc1c(Br)cc(Br)cc1/C=N/Nc1ccc(Cl)nn1 | – | – | – | – | – | –
COc1ccc2c3c(n(C)c2c1)[C@H](CO)N(C(=O)c1ccc(F)cc1)CC31CN(C(=O)c2ccc(F)cc2)C1 | · | · | · | · | · | –
Nc1nnc(COc2ccc(Br)cc2Br)s1 | – | – | 58.5 | – | – | –
Cc1cccn2c(=O)c(/C=C(\C#N)C(N)=O)c(Oc3ccccc3)nc12 | 38 | – | – | – | · | –
CO[C@H]1CN(C)C(=O)c2ccc(NS(=O)(=O)c3ccccc3C)cc2OC[C@@H](C)NC[C@H]1C | · | · | · | – | · | ·
COCCN(C(=O)COC(=O)Cc1coc2cc(C)ccc12)c1c(N)n(Cc2ccccc2)c(=O)[nH]c1=O | – | – | – | – | – | 52
CCN(CC)c1ccc2nc3ccc(N)cc3[n+](-c3ccccc3)c2c1 | – | – | – | – | 72 | –
O=C(O)CCc1ccc(-c2ccc(Br)cc2)o1 | – | – | 44 | · | – | ·
Cc1cc(C)c(S(=O)(=O)/N=C2/C=C(Sc3ncn[nH]3)C(=O)c3ccccc32)cc1C | – | – | – | 39 | · | ·
COc1ccc(C2NC(=O)c3sc4nc(C)c(C(C)=O)c(-c5ccc(Cl)cc5)c4c3N2)cc1 (stereo unspecified) | – | – | 46 | · | – | ·
CCCNC(=O)N1CC2(C1)CN(Cc1ccccn1)[C@H](CO)c1c2c2ccc(OC)cc2n1C | · | · | · | · | · | –
SMILES | CaV13 ICDI inh | NPR2 activator | GC-A act | FN deposition inh | NSD2 inh | CASP6 VEID inh
CN1[C@@H]2Cn3c(ccc(-c4cccc(F)c4)c3=O)[C@H]1[C@@H](C(=O)N1CCCCC1)[C@@H]2CO | · | · | · | · | · | –
O=C(CN(C(=O)c1csnn1)c1ccc(Cl)cc1)NC1CCCC1 | – | – | – | – | – | –
C[C@H]1CN([C@@H](C)CO)C(=O)Cc2cc(NC(=O)c3ccncc3)ccc2O[C@@H]1CN(C)Cc1ccc2c(c1)OCO2 | · | · | · | – | · | –
CC1=NN(c2ccc(Cl)c(C(=O)O)c2)C(=O)/C1=C\c1ccc(-c2ccc(C(=O)O)cc2)o1 | – | – | – | – | – | 54
O=C(O)c1ccc(-n2c(O)c(C=C3N=c4ccccc4=N3)sc2=S)cc1 | – | – | – | – | – | –
CN(C)c1ccc(/C=C/c2ccc3c4ccccc4ccc3[n+]2-c2ccccc2)cc1 | – | – | – | – | · | 38
Cc1ccccc1-n1nc2c(c1NC(=O)c1cc3ccccc3oc1=O)CS(=O)(=O)C2 | – | 38 | – | – | · | ·
CCCNC(=O)N(C)C[C@H]1Oc2ncc(C3=CCCC3)cc2C(=O)N([C@H](C)CO)C[C@@H]1C | · | · | · | · | · | –
O=C(Nc1ccc(F)cc1)N[C@H]1CC[C@@H](CC(=O)N2CCOCC2)O[C@@H]1CO | · | · | · | – | · | –
CC1(C)CC(=O)C2=C(C1)NC(=O)CC2 | – | – | – | – | – | 38
COc1cc(C(C)=O)ccc1Oc1ncnc2c1cnn2-c1cccc(Cl)c1 | – | – | – | – | – | –
O=C(O)c1ccc(NN=Cc2cc(=O)[nH]c(=O)[nH]2)cc1 | – | – | – | – | – | –
Cc1cccc(OCCC(=O)NNC(=O)Cn2nc(C)cc2C)c1 | – | – | – | – | – | –
COc1ccc(NC(=O)Nc2ccc3c(c2)C(=O)N([C@H](C)CO)C[C@H](C)[C@H](CN(C)C(=O)Nc2c(C)noc2C)O3)cc1 | · | · | · | · | · | –
N#Cc1c2c(c(Nc3ccc(F)cc3)n3c1nc1ccccc13)CCCC2 | – | – | 44 | · | – | –
N#Cc1c(N)n(Cc2ccccc2)c(=O)c2cc([N+](=O)[O-])ccc12 | – | – | 47.2 | – | – | –
COc1cc(/C=N/Nc2ccc(Cl)c(C(=O)O)c2)ccc1OC(=O)c1ccco1 | – | – | – | – | – | –
O=C1ON=C(c2ccccc2)/C1=C\c1ccco1 | – | 42 | – | – | – | 36
O=C(NCCO)Nc1ccc2nsnc2c1 | – | – | – | – | – | –
Cc1ccc(N2NC(=O)/C(=C/c3ccc(-c4ccc(Cl)c(C(=O)O)c4)o3)C2=O)cc1C | – | – | – | – | · | –
